Among the data in ChEMBL document CHEMBL2375217, “Structure activity relationship of phenolic diterpenes from Salvia officinalis as activators of the nuclear factor E2-related factor 2 pathway” (Bioorg Med Chem, 2013) are Activity and fold change (FC) values, retold here.

Molecules are shown by their SMILES. Active and inactive are the calls of the source. The calls are words filed in the database; no cut-off is given here.

The target in data set [1] is T1, Nuclear factor erythroid 2-related factor 2 (Mus musculus) (UniProt Q60795).
T1 sequence (whole entry): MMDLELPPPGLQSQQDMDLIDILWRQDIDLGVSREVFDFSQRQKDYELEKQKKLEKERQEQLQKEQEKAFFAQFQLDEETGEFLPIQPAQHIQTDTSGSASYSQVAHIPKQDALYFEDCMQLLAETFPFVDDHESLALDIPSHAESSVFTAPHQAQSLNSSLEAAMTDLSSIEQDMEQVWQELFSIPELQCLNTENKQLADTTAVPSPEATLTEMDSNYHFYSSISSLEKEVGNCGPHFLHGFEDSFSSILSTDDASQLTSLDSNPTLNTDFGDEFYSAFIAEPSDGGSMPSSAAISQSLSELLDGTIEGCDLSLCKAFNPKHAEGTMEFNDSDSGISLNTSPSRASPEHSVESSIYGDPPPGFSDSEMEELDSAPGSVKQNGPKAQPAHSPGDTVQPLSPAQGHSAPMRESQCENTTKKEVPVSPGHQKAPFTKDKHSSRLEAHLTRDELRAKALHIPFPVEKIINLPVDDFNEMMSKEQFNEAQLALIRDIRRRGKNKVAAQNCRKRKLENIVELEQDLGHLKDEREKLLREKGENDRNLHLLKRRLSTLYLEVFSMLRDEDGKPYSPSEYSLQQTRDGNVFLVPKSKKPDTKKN
Briefly: Activation of Nrf2/ARE in E15 stage mouse primary cortical neurons at 6.25 to 50 uM after 48 hrs by human placental alkaline phosphatase reporter gene assay. The class given is cell-based. To be noted: Cerebral cortex neuron. The procedure, abridged:
(§1)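 Mixed cortical cultures (~40% astrocytes/60% neurons) from E15 ARE-hPAP reporter mice, hPAP driven by 51 bp rat NQO1 ARE promoter segment; 6 days in vitro, then compound in DMSO (0.1% final) for 48 h. Lysis in TMNC, endogenous phosphatase heat-inactivated in 200 mM DEA at 65 °C; CSPD chemiluminescence, hPAP-negative baseline subtracted; fold over vehicle, n = 5.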
(In general: In a reporter assay the amount or activity of a reporter protein is the signal.)

The target in data set [2] is T1, Nuclear factor erythroid 2-related factor 2 (Mus musculus). Briefly: Activation of Nrf2/ARE in E15 stage mouse primary cortical neurons after 48 hrs by human placental alkaline phosphatase reporter gene assay. Type of data set: cell-based. To be noted: Cerebral cortex neuron. The procedure, abridged: as §1
For data set [3] the target is unchanged. Briefly: Activation of Nrf2/ARE in E15 stage mouse primary cortical neurons at 50 uM after 48 hrs by human placental alkaline phosphatase reporter gene. The class given is cell-based. To be noted: Cerebral cortex neuron. The procedure, abridged:
as §1

In data set [4] the test system is Cerebral cortex neuron. As to the kind of experiment: Neuroprotective activity against H2O2-induced toxicity in E15 stage mouse primary cortical neurons at 10 uM incubated for 48 hrs prior to H2O2-treatment measured after 24 hrs by MTS assay. Type of data set: functional, cell-based. The procedure, abridged:
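Cortical cultures pretreated 48 h with compound or vehicle, then exposed to increasing H2O2 concentrations for 24 h; viability by soluble MTS assay. n = 4 compound, n = 8 vehicle; one-way ANOVA with Newman-Keuls.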

For data set [5], the system named is Cerebral cortex neuron. As to the kind of experiment: Neuroprotective activity against H2O2-induced oxidative stress in E15 stage mouse primary cortical neurons at 10 uM incubated for 48 hrs prior to H2O2-treatment measured after 24 hrs by TUNEL/DAPI staining-based microscopic analysis. The class given is functional, cell-based. In a few lines:
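Cortical cultures pretreated 48 h with compound or vehicle, then 35 μM H2O2 for 24 h; fragmented DNA detected by TUNEL staining, nuclei counterstained with DAPI, imaged by photomicroscopy.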

Data set [6] can be described thus: Cytotoxicity against E15 stage mouse primary cortical neurons at 50 uM by MTS assay. Type of data set: cell-based. The note with it: cerebral cortex neuron. The procedure, abridged:
(§2)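 Mixed cortical cultures from E15 ARE-hPAP mice, 6 days in vitro (5% O2), exposed 48 h to compound in DMSO (0.1% final). Viability read by soluble MTS assay, normalised to vehicle as percent; mean ± SEM, n = 5, one-way ANOVA with Newman-Keuls.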
(Tetrazolium assays rely on reduction of a dye to a coloured formazan, in cell work by metabolically active cells.)

The target of data set [7] is T1, Nuclear factor erythroid 2-related factor 2 (Mus musculus). As to the kind of experiment: Activation of Nrf2/ARE in E15 stage mouse primary cortical neurons at 25 uM after 48 hrs by human placental alkaline phosphatase reporter gene assay relative to control. The note with it: Cerebral cortex neuron. Type of data set: cell-based. In a few lines: as §1
A short description of data set [8]: Cytotoxicity against E15 stage mouse primary cortical neurons at 25 uM by MTS assay. To be noted: cerebral cortex neuron. Type of data set: cell-based. In a few lines: as §2
The target of data set [9] is T1, Nuclear factor erythroid 2-related factor 2 (Mus musculus). Briefly: Induction of Nrf2/ARE-mediated GCLC gene expression in E15 stage mouse primary cortical neurons at 10 uM after 24 hrs by qPCR analysis. The class given is cell-based. The note with it: Cerebral cortex neuron. In a few lines: (§3)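 E15 ARE-hPAP mouse mixed cortical cultures treated 24 h with compound or vehicle; total RNA harvested for quantitative PCR, normalised to GAPDH, fold change vs vehicle; n = 8 treated, n = 4 vehicle.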

Data set [10] shares this target. Briefly: Induction of Nrf2/ARE-mediated NQO1 gene expression in E15 stage mouse primary cortical neurons at 10 uM after 24 hrs by qPCR analysis. Type of data set: cell-based. To be noted: Cerebral cortex neuron. The procedure, abridged:
as §3

The subject of data set [11] is Cerebral cortex neuron. Briefly: Neuroprotective activity against H2O2-induced oxidative stress in E15 stage mouse primary cortical neurons at 20 uM incubated for 48 hrs prior to H2O2-treatment measured after 24 hrs by TUNEL/DAPI staining-based microscopic analysis. Type of data set: functional, cell-based. The procedure, abridged: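 Mixed cortical cultures (~40% astrocytes, 60% neurons) from E15 ARE-hPAP reporter mouse pups were pretreated with compound or vehicle for 48 h. They were then exposed to 35 μM H2O2 for a further 24 h. Fragmented DNA was stained by TUNEL and nuclei by DAPI, and both were imaged by photomicroscopy.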

The target of data set [12] is T1, Nuclear factor erythroid 2-related factor 2 (Mus musculus). As to the kind of experiment: Induction of Nrf2/ARE-mediated GCLM gene expression in E15 stage mouse primary cortical neurons at 20 uM after 24 hrs by qPCR analysis. Type of data set: cell-based. The note with it: Cerebral cortex neuron. In a few lines: (§4)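 Mixed cortical cultures (~40% astrocytes, 60% neurons) from E15 ARE-hPAP reporter mouse pups, grown in Neurobasal/B27 medium at 37 °C under 5% O2, 5% CO2. Treated with compound or vehicle for 24 h. Total RNA used for quantitative PCR, normalised to GAPDH and expressed as fold change relative to vehicle. Mean ± SEM, n = 8 treated, n = 4 vehicle. One-way ANOVA with Newman-Keuls.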
Background: In qPCR the cycle at which signal appears reflects the starting amount.

The target is the same in data set [13]. As to the kind of experiment: Induction of Nrf2/ARE-mediated NQO1 gene expression in E15 stage mouse primary cortical neurons at 20 uM after 24 hrs by qPCR analysis. The note with it: Cerebral cortex neuron. The class given is cell-based. The procedure, abridged: as §4
Data set [14] concerns Cerebral cortex neuron. Briefly: Neuroprotective activity against H2O2-induced toxicity in E15 stage mouse primary cortical neurons at 20 uM incubated for 48 hrs prior to H2O2-treatment measured after 24 hrs by MTS assay. The class given is functional, cell-based. The procedure, abridged: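 Mixed cortical cultures (~40% astrocytes, 60% neurons) from E15 ARE-hPAP reporter mouse pups were pretreated with compound or vehicle for 48 h. They were then challenged with increasing H2O2 concentrations for 24 h. Viability was read by soluble MTS assay. Mean ± SEM, n = 4 compound, n = 8 vehicle. One-way ANOVA with Newman-Keuls.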

The target in data set [15] is T1, Nuclear factor erythroid 2-related factor 2 (Mus musculus). Briefly: Induction of Nrf2/ARE-mediated GCLC gene expression in E15 stage mouse primary cortical neurons at 20 uM after 24 hrs by qPCR analysis. The class given is cell-based. The note with it: Cerebral cortex neuron. The procedure, abridged: as §4

`CC(C)(C)c1cc(O)ccc1O`: the outcome in [1] was Active.

As to `CC(C)c1cc2c(c(O)c1O)C1=C(CC2)C(C)(C)CCC1=O`, the Activity result in data set [2] was “Dose-dependent effect”. Further, in data set [1], the result was Active.

In the case of `CC(C)c1cc2c(c(O)c1O)[C@@]13CCCC(C)(C)[C@@H]1[C@H](OC3=O)[C@@H]2O`, the Activity result in data set [2] is “Dose-dependent effect”. The outcome in data set [1] was Active.

Regarding `CC(C)c1cc2c(c(O)c1O)[C@@]13CCCC(C)(C)[C@@H]1[C@H](OC3=O)[C@H]2O`, in [2], the Activity result is “Dose-dependent effect”. Besides, the result in data set [1] was Active.

In the case of `COc1c(C(C)C)cc2c(c1O)[C@@]1(C(=O)O)CCCC(C)(C)[C@@H]1CC2`, the result in data set [1] was inactive.

Turning to `CC(C)c1cc2c(c(O)c1O)[C@@]1(C=O)CCCC(C)(C)[C@@H]1CC2` [CARNOSALDEHYDE], in [3], the result was inactive. Moreover, the outcome in data set [4], in data set [5], in data set [9] and in [10] was Active. For the same molecule, the figures for the Activity result in [6], in [2] and in [8] were “Toxic”, “Dose-dependent effect” and “Toxic”, respectively. In data set [7], this molecule registered a fold change (FC) of 50.

In the case of `CC(C)c1cc2c(c(O)c1O)[C@@]1(C(=O)O)CCCC(C)(C)[C@@H]1CC2` [CARNOSIC ACID], the values for the Activity result in [6] and in data set [2] were “Toxic” and “Dose-dependent effect”, respectively. For the same molecule, the result in [1] was Active.

Regarding `CC(C)c1cc2c(c(O)c1O)[C@@]13CCCC(C)(C)[C@@H]1C[C@@H]2OC3=O` [CARNOSOL], in data set [3], the outcome was inactive. The Activity entry in data set [6] is “Toxic”; in [2], “Dose-dependent effect”. Besides, the outcome in data set [11], in [12], in [13], in data set [14] and in [15] was Active. The fold change (FC) in data set [7] turned out to be 50.
